Rows were chosen to be rich in hits. Some 1.9% of all compounds tested hit in one or more screens of this group.
CR mimetic SO: yeast age-related superoxide inhibition as caloric restriction mimetic. S. cerevisiae aged cells, superoxide DHE fluorescence; active compounds read low. superoxide response (% of plate mean), % at 10 µM. hit rate 0.18% among 330,000. AID 2690;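 active = superoxide response under a set limit, about three screen SD below normal, cut at about 65% in these data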;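 note: yeast aged for seven days with compound at 30 °C before DHE staining; 100% = average MFI of all compound-treated wells on the plate with controls excluded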
Rev-erbA mod: modulators of human Rev-erb alpha DNA binding; P20393; Rev-erbα–FITC-DNA binding, fluorescence polarization, 90 min; activity, % at 10 µM; hit rate 0.79% among 370,000; AID 1259318;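 active = activity above about 14%, limit read from the data; passing the limit was not always enough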;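 note: 0% = DMSO wells with 35 nM protein and 100% = DMSO wells with 750 nM protein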
Rce1 inh: inhibitors of yeast Ras-converting enzyme; calls only; hit rate 0.27% among 290,000; AID 2563; yeast membranes, quenched prenylated peptide cleavage fluorescence; Q03530;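 active = fall in fluorescence gain of 50% or more versus controls, with final raw signal at or below 3038400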;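 note: plate controls were neutral control wells for no effect and wells lacking membranes for full effect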
Target sequence (Q03530 whole entry, looked up): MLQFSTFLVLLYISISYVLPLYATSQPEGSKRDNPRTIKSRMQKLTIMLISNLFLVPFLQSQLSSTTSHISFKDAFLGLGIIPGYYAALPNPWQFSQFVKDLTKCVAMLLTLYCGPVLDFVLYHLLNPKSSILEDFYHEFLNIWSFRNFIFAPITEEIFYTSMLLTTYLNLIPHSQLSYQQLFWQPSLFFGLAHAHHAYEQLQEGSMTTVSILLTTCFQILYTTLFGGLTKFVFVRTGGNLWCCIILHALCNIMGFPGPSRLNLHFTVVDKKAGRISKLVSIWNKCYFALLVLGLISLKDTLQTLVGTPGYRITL
beta cell repl: inducers of beta-cell replication in MIN6 cells. hit rate 0.29% among 330,000. proliferation, % at 10 µM. MIN6 cells proliferation, ATPlite luminescence, 48 h; cells starved in 0.2% serum; 100% = growth in 10% serum;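 active = compounds whose signal lies at least 3.5 SD above the mean of all wells on their plate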;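 note: 0% = DMSO-treated cells in low-serum medium and 100% = 10% serum control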
UCH37 inh: blocks the human deubiquitinase UCH37. Q9Y5K5. purified proteasome/UCH37, Ub-AMC cleavage fluorescence. inhibition, % (concentration not given with the values). hit rate 0.33% among 330,000. AID 588478;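 active = mean inhibition over replicate wells above about 20%, limit read from the data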;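 note: 0% = compound-free wells with enzyme and 100% = wells lacking proteasome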
Target sequence (Q9Y5K5 whole entry, looked up): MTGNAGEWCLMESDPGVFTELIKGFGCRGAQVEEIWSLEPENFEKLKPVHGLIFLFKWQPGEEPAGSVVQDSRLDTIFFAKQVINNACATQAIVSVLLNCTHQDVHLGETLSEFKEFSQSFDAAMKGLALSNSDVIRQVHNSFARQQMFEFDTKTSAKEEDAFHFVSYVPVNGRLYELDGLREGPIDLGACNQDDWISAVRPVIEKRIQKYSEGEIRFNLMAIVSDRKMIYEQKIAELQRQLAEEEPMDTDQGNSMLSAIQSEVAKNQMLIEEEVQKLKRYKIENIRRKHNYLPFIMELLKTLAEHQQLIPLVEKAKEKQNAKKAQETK
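System: Proteasome-associated human UCH37 deubiquitinase; Input: 0.15 nM proteasome in added enzyme buffer; Also added: Ub-AMC substrate from 1 µM stock; Incubation: 30 min compound-proteasome preincubation then 25 min substrate reaction, room temperature; Detection: fluorescence, ex 355 nm, em 460 nm; Read-out: % inhibition of Ub-AMC cleavage fluorescence; Benchmarks: no-proteasome and no-compound wells.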
PG9 Ab binder: small molecules binding HIV-1 gp120 antibody PG9; TR-FRET gp120-PG9 antibody binding; inhibition, % at 6.7 µM; hit rate 0.43% among 360,000; in the data active = inhibition above about 8.5%
Numbers without * were called inactive; i = inactive; . = no result given; + = active, no number.

SMILES | CR mimetic SO | Rev-erbA mod | Rce1 inh | beta cell repl | UCH37 inh | PG9 Ab binder
CC1(C)N=C2C(=NO)CCCC2=[N+]1[O-] | . | . | . | . | 3.4 | .
COc1ccccc1-c1noc(-c2cccnc2)n1 | 103.0 | 1.6 | i | -0.5 | 1.0 | -1.3
CC(Cl)c1cc(-c2ncc(C(F)(F)F)cc2Cl)no1 (centres undefined) | 104.6 | 2.9 | i | 1.8 | 29.5* | -1.2
Nc1ccc2c(C(F)(F)F)cc(C(F)(F)F)nc2n1 | 101.7 | -4.1 | + | -2.5 | -264.3 | -0.3
O=C(ON=C(c1ccccc1)c1ccncc1)c1ccccc1Cl | . | . | . | . | 4.6 | .
COc1ccccc1N(CC(=O)NC1CCCCC1)S(=O)(=O)c1cccs1 | 105.8 | -2.8 | i | 2.5 | 1.3 | 0.6
CS(=O)(=O)NC1c2cccc3cccc(c23)C1Sc1nncn1N=Cc1ccco1 (centres undefined) | . | . | . | . | 5.0 | .
CCn1c(/C=C/N(C)c2ccccc2)[n+](CC)c2ccc(Cl)cc21 | 89.7 | 1.1 | i | -4.4 | 22.8* | -1.1
O=C(NN=Cc1ccc(O)c([N+](=O)[O-])c1)c1ccncc1 | . | . | . | . | 20.4* | .
Cc1cc2cc(C(=O)N3CCc4c([nH]c5ccccc45)C3c3ccccn3)ccc2o1 (centres undefined) | 109.5 | -5.8 | + | -6.5 | 4.5 | -2.1
CC(C)CC(=O)NC(=S)Nc1ccc(S(=O)(=O)Nc2nccs2)cc1 | 95.4 | 3.2 | + | 0.0 | 6.5 | -2.6
CCOc1cc(C(=O)NN=Cc2cn(CC)nc2C)cc(OCC)c1OCC | . | . | . | . | -24.5 | .
COc1ccc(NS(=O)(=O)c2cccc(C(=O)NN=Cc3ccccn3)c2)cc1 | . | . | . | . | 2.3 | .
CCC(COC)NC(=O)CCc1nnc(Cc2cccc(C(F)(F)F)c2)o1 (centres undefined) | 97.1 | -3.4 | + | -2.1 | 2.3 | 0.1
Cc1cc(O)c(C(C)C)cc1N=Nc1ccccc1C(=O)O | 110.4 | 19.6 | i | 0.1 | 19.0 | 0.1
CCOC(=O)NC(=O)/C(C#N)=C\Nc1sccc1C(=O)OC | 100.4 | 1.1 | i | -3.5 | 28.2* | -1.1
Oc1ccc(-c2nc3ccccn3c2NCc2ccco2)cc1 | 99.0 | -0.3 | + | -3.4 | -81.5 | -1.7
COc1cc2[nH]c3c(=O)n(CCN4CCOCC4)cnc3c2cc1OC | 94.9 | 1.3 | + | -1.8 | -104.4 | -0.8
CCC(=O)NC(c1cccs1)c1cc([N+](=O)[O-])c2cccnc2c1O (centres undefined) | 85.8 | 4.9 | i | 0.0 | 20.4* | 0.5
CC(=O)C1=C(O)C(=O)N(CCN(C)C)C1c1ccc(Cl)cc1 (centres undefined) | . | -4.5 | i | . | 24.4* | 1.0
COC(=O)Cn1cc(C=NNC(=O)COc2cccc3cccnc23)c2ccccc21 | . | . | . | . | 4.1 | .
O=S(=O)(NCc1ccccc1)c1ccccc1NCCc1ccccc1 | 51.7* | -5.8 | . | . | -2.8 | -0.5
CC(=O)c1ccc(Nc2ccc([N+](=O)[O-])c3nonc23)cc1 | 104.1 | 10.8 | i | -2.2 | 8.0 | -13.2
N#CC(=NNc1ccc([N+](=O)[O-])cc1)C(=N)N1CCCCC1 | . | . | . | . | 23.0* | .
CCCCN(C)CCNC(=O)c1cc2c(-c3cccc(OC)c3)nn(C)c2s1 | 75.7 | 0.8 | + | -3.3 | -81.3 | 1.3
SMILES | CR mimetic SO | Rev-erbA mod | Rce1 inh | beta cell repl | UCH37 inh | PG9 Ab binder
CC1CCN(CCCn2c(=S)[nH]c3c(sc4ccc([N+](=O)[O-])cc43)c2=O)CC1 | 98.9 | -2.8 | i | -2.5 | 7.8 | 0.9
COc1ccc(C=NO)cc1COc1ccc(NC(C)=O)cc1 | . | . | . | . | 1.8 | .
Cc1ccc(NC2=CC(=NS(=O)(=O)c3cccs3)c3ccccc3C2=O)cc1 | . | . | . | . | 22.3* | .
CC(/C=C/C=C/c1ccccc1)=NNC(=O)c1cccnc1 | . | . | . | . | 24.3* | .
CN(C)c1ccc(C(CNC(=O)c2ccccc2F)c2c[nH]c3ccccc23)cc1 (centres undefined) | 90.5 | -0.5 | i | -4.8 | 26.1* | 1.2
CCc1cc(C(=O)O)c(NC(=O)/C=C/c2ccc(OC)c(OC)c2)s1 | 163.1 | -0.5 | i | -2.1 | 24.3* | 0.6
COc1ccc(/C=C2\SC(=O)N(CC(=O)Nc3cccnc3)C2=O)cc1OC | 106.1 | 7.6 | i | -3.8 | 1.9 | -3.5
COc1ccc(-c2cc(C(F)(F)F)c(C#N)c(SCC(=O)O)n2)cc1 | 118.2 | 0.3 | . | -3.1 | -151.3 | -0.8
OC(CN1CCN(c2ccccc2)CC1)c1c[nH]c2ccccc12 (centres undefined) | 107.4 | 1.3 | i | -6.2 | 23.8* | -0.4
COc1ccc(/C(O)=C2/C(=O)C(=O)N(CCN(C)C)C2c2ccccc2)cc1Cl (centres undefined) | 94.2 | -2.6 | i | 2.5 | 8.3 | 8.7*
O=C(Cc1nnc(NC(=O)c2ccccc2)s1)NN=Cc1cccc(O)c1 | . | . | . | . | 3.5 | .
NC(=O)c1ccc(N=Cc2ccc([N+](=O)[O-])s2)cc1 | 84.4 | -0.4 | . | . | 61.7* | -3.6
COC1=CC2(O)CCCC2=CC1=O (centres undefined) | 98.7 | 0.8 | i | -3.3 | 30.0* | -0.9
Cc1cc(C)n2c(nc3ccccc32)c1C(=O)NCc1ccccc1 | 92.3 | -3.3 | + | -0.1 | . | 2.3
COc1cccc(C=NNC(=O)c2cc3cc([N+](=O)[O-])ccc3s2)c1O | . | . | . | . | 24.4* | .
C=CCNC(=O)C(=O)NN=Cc1ccco1 | . | . | . | . | 6.9 | .
Nc1ccc(C(=O)n2c3ccccc3c3ccccc32)cc1 | 107.5 | 1.2 | i | -2.4 | 28.0* | 1.8
COc1cccc(N(CC(=O)NCC2CCCO2)C(=O)CNS(=O)(=O)c2ccccc2)c1 (centres undefined) | 95.2 | 5.5 | i | 8.4* | 4.7 | -1.1
O=C(COC(=O)c1ccc([N+](=O)[O-])o1)NC1CCCc2ccccc21 (centres undefined) | 148.7 | 3.6 | . | 0.6 | 20.1* | -1.7
O=C(CCSc1ccc(Cl)cc1)NC12CC3CC(CC(C3)C1)C2 | 105.6 | 1.0 | + | -5.1 | 4.9 | 0.9
CN(C)C=NC(=S)Nc1cc(Cl)cc(Cl)c1 | . | . | . | . | 1.4 | .
CC(=NOc1nc(C)cc(C)n1)c1ccccc1 | . | . | . | . | -0.6 | .
Cc1[nH][nH]c(=O)c1C(c1ccc(-c2ccc(F)cc2)o1)c1c(C)[nH][nH]c1=O | 90.8 | 1.9 | i | -4.4 | 21.7* | -3.8
N#CC1=C(N)NC(SCC(=O)O)=C(C#N)C12CCCC2 | 94.0 | 1.2 | i | -2.2 | 7.2 | -1.4
O=C1C(Cl)=C(N2CCC(C(=O)O)CC2)C(=O)c2ccccc21 | 116.2 | . | i | -3.9 | 78.5* | .
CC(=NNC(=O)c1cn(-c2cccc(C)n2)cn1)c1ccc(C)cc1 | . | . | . | . | -0.6 | .
O=C(Nc1ccc2c(c1)OCO2)c1ccc2c(c1)S(=O)(=O)c1ccccc1C2=O | 104.8 | -1.0 | i | -1.3 | 1.5 | -2.3
CC1CCN(C(=O)c2[nH]cnc2C(=O)NCc2ccccc2)CC1 | 98.6 | -1.8 | . | -0.5 | 0.1 | 0.2
CCC(C)NC(=O)c1cc2c(=O)n3cccc(C)c3nc2s1 (centres undefined) | 101.4 | 3.3 | + | 1.5 | i | 0.9
CCCn1c(SCC(=O)c2ccc3c(c2)NC(=O)CO3)nc2ccccc21 | 92.5 | 0.7 | i | -4.1 | 4.8 | -1.9

Source: PubChem
